According to ChEMBL document CHEMBL2424622, “Development of amino-pyrimidine inhibitors of c-Jun N-terminal kinase (JNK): kinase profiling guided optimization of a 1,2,3-benzotriazole lead” (Bioorg Med Chem Lett, 2013):

Experiments:
[1] = biological target: Death-associated protein kinase 3 (Homo sapiens, UniProt O43293); experiment: Competitive binding affinity to DAPK3 (unknown origin) at 10 uM in presence of ATP relative to control
In short: (§1)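 In vitro ATP-site competition binding assay across a diverse panel of 128 kinases, with each compound tested at a single concentration. Kinase binding is expressed relative to control.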

[2] = biological target: Casein kinase I isoform gamma-2 (Homo sapiens) (UniProt P78368); experiment: Competitive binding affinity to CSNK1G2 (unknown origin) at 10 uM in presence of ATP relative to control
Chain of Casein kinase I isoform gamma-2 (Homo sapiens) (P78368 whole entry, looked up, canonical isoform): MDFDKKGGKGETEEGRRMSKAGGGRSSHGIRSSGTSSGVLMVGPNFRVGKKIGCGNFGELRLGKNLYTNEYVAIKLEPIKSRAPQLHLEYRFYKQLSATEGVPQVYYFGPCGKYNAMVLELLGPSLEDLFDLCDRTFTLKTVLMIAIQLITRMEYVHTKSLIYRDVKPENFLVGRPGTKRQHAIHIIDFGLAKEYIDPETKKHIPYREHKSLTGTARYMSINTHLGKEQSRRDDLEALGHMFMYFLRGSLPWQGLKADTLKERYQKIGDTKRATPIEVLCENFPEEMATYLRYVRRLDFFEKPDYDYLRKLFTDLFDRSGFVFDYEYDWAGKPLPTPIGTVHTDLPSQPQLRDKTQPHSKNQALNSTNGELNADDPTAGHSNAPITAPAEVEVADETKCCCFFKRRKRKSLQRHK

[3] = biological target: Calcium/calmodulin-dependent protein kinase kinase 1 (Homo sapiens) (UniProt Q8N5S9); experiment: Competitive binding affinity to CAMKK1 (unknown origin) at 10 uM in presence of ATP relative to control
Chain of Calcium/calmodulin-dependent protein kinase kinase 1 (Homo sapiens) (Q8N5S9 whole entry, looked up): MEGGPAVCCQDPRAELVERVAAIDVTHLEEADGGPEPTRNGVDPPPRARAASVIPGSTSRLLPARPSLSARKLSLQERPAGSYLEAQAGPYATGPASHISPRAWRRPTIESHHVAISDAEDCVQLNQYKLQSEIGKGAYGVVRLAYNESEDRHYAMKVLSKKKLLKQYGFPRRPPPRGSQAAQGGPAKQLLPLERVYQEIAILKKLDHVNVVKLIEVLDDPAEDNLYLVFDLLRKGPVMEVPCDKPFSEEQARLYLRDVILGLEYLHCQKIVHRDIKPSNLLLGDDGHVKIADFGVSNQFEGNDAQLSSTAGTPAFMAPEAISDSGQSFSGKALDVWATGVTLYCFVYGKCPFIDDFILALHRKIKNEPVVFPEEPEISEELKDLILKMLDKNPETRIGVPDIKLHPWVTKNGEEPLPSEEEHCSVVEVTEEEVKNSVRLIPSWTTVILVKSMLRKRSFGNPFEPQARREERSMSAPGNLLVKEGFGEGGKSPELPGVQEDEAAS

[4] = biological target: Tyrosine-protein kinase Blk (Homo sapiens) (UniProt P51451); experiment: Competitive binding affinity to BLK (unknown origin) at 10 uM in presence of ATP relative to control
Chain of Tyrosine-protein kinase Blk (Homo sapiens) (P51451 2-505 limits assumed): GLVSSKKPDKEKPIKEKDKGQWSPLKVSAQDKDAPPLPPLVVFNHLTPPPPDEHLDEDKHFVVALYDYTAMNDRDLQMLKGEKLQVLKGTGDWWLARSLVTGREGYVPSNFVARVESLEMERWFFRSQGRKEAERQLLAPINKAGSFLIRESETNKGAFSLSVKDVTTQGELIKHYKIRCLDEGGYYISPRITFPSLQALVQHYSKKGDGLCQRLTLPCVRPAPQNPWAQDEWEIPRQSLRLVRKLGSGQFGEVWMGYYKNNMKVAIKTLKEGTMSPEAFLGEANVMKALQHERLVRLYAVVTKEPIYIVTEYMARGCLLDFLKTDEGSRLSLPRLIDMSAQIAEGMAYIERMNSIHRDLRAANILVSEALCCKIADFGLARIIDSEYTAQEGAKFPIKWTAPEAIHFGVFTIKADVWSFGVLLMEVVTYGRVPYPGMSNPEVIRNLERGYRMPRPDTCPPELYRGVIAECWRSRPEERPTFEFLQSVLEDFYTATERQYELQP

[5] = biological target: Tyrosine-protein kinase ABL2 (Homo sapiens) (UniProt P42684); experiment: Competitive binding affinity to ABL2 (unknown origin) at 10 uM in presence of ATP relative to control
Chain of Tyrosine-protein kinase ABL2 (Homo sapiens) (P42684 whole entry): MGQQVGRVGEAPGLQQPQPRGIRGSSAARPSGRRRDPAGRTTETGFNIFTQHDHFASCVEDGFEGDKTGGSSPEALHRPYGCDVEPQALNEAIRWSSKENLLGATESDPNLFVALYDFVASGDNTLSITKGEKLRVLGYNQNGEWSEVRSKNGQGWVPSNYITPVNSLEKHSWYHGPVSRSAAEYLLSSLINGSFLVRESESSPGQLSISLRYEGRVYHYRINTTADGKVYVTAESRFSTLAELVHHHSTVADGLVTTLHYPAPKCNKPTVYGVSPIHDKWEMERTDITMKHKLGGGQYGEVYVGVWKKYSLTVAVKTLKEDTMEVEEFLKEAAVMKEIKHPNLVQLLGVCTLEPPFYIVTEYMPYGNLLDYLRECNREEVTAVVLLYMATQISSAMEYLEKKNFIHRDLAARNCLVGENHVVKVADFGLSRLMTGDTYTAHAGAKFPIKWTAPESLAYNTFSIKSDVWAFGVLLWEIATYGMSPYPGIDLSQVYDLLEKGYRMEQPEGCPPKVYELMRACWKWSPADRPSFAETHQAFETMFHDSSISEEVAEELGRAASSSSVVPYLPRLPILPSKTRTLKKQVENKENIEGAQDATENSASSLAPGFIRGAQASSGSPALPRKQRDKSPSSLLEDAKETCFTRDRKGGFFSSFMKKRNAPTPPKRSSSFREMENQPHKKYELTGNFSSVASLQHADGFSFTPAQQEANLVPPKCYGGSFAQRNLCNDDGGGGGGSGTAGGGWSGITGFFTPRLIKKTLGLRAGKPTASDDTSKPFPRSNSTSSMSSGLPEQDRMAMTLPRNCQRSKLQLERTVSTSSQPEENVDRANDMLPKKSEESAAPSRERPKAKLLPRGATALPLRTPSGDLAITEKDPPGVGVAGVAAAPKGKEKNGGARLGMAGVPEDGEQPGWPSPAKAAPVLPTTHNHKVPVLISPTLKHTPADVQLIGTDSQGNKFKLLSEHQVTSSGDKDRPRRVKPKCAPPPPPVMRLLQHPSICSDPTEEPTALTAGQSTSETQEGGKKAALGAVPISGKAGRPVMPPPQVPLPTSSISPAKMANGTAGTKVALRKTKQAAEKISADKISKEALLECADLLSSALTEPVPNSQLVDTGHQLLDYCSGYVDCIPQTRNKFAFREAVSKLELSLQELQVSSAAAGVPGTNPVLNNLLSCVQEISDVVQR

[6] = biological target: T1, Dual specificity protein kinase TTK (Homo sapiens) (UniProt P33981); experiment: Competitive binding affinity to TTK (unknown origin) at 10 uM in presence of ATP relative to control; in short: as §1
T1 sequence (whole entry): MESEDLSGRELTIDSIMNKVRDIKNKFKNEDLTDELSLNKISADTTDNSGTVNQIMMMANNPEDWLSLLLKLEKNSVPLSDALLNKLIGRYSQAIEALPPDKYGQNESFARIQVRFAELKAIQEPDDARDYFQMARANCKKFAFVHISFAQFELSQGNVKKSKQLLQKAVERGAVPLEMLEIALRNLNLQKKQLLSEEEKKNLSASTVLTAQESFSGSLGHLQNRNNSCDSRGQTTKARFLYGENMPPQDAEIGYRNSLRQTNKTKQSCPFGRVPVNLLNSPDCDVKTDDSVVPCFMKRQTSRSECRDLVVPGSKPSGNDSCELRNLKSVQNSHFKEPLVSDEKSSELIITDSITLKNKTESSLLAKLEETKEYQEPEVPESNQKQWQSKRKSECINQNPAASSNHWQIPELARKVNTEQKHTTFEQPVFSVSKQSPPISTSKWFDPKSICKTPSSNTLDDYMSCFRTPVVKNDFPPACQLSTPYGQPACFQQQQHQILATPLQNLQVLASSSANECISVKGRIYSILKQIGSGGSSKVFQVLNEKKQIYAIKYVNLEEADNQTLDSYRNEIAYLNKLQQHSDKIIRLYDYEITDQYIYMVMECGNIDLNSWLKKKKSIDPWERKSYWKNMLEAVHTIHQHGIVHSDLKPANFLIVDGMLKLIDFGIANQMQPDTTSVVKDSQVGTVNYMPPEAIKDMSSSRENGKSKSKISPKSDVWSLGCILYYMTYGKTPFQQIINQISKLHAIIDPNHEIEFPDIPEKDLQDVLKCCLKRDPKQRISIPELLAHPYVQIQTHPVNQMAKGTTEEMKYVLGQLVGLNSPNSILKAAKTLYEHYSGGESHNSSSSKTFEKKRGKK

[7] = biological target: Tyrosine-protein kinase SYK (Homo sapiens) (UniProt P43405); experiment: Competitive binding affinity to SYK (unknown origin) at 10 uM in presence of ATP relative to control
In short: (§2)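 In vitro ATP-site competition binding assay across a diverse panel of 128 kinases, with compound tested at a single concentration. Kinase selectivity scores (S15) were calculated from the panel profiles.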

[8] = biological target: Serine/threonine-protein kinase 16 (Homo sapiens, UniProt O75716); experiment: Competitive binding affinity to STK16 (unknown origin) at 10 uM in presence of ATP relative to control; in short: as §2
Chain of Serine/threonine-protein kinase 16 (O75716 whole entry): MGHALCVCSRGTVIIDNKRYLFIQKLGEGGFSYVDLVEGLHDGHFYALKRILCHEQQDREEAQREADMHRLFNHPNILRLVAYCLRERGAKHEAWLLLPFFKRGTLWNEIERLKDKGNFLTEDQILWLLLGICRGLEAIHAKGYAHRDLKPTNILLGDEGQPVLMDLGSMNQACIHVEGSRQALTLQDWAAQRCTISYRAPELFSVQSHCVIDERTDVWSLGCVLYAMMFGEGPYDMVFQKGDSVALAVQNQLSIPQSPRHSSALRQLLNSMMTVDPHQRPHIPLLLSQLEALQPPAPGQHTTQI

[9] = biological target: Proto-oncogene tyrosine-protein kinase Src (Homo sapiens) (UniProt P12931); experiment: Competitive binding affinity to SRC (unknown origin) at 10 uM in presence of ATP relative to control; in short: as §2
[10] = biological target: Receptor-interacting serine/threonine-protein kinase 2 (Homo sapiens) (UniProt O43353); experiment: Competitive binding affinity to RIPK2 (unknown origin) at 10 uM in presence of ATP relative to control; in short: as §2
[11] = biological target: Mitogen-activated protein kinase 11 (Homo sapiens, UniProt Q15759); experiment: Competitive binding affinity to p38-beta (unknown origin) at 10 uM in presence of ATP relative to control; in short: as §2
Chain of Mitogen-activated protein kinase 11 (Q15759 whole entry): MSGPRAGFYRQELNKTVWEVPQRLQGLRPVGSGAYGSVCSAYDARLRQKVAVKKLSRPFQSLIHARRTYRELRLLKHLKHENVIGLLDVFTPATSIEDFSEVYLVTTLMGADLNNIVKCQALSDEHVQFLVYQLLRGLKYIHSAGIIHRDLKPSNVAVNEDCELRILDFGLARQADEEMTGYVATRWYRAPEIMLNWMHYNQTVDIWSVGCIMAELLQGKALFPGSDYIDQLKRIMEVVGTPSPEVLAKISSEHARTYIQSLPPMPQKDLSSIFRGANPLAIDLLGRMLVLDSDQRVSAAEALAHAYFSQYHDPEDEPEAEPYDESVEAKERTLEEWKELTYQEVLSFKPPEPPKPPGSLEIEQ

[12] = biological target: Mitogen-activated protein kinase 9 (Homo sapiens, UniProt P45984); experiment: Competitive binding affinity to JNK2 (unknown origin) at 10 uM in presence of ATP relative to control; in short: as §1
[13] = biological target: Tyrosine-protein kinase JAK1 (Homo sapiens) (UniProt P23458); experiment: Competitive binding affinity to JAK1 kinase domain 1 (unknown origin) at 10 uM in presence of ATP relative to control
Chain of Tyrosine-protein kinase JAK1 (Homo sapiens) (P23458 whole entry, the tested form may be a part): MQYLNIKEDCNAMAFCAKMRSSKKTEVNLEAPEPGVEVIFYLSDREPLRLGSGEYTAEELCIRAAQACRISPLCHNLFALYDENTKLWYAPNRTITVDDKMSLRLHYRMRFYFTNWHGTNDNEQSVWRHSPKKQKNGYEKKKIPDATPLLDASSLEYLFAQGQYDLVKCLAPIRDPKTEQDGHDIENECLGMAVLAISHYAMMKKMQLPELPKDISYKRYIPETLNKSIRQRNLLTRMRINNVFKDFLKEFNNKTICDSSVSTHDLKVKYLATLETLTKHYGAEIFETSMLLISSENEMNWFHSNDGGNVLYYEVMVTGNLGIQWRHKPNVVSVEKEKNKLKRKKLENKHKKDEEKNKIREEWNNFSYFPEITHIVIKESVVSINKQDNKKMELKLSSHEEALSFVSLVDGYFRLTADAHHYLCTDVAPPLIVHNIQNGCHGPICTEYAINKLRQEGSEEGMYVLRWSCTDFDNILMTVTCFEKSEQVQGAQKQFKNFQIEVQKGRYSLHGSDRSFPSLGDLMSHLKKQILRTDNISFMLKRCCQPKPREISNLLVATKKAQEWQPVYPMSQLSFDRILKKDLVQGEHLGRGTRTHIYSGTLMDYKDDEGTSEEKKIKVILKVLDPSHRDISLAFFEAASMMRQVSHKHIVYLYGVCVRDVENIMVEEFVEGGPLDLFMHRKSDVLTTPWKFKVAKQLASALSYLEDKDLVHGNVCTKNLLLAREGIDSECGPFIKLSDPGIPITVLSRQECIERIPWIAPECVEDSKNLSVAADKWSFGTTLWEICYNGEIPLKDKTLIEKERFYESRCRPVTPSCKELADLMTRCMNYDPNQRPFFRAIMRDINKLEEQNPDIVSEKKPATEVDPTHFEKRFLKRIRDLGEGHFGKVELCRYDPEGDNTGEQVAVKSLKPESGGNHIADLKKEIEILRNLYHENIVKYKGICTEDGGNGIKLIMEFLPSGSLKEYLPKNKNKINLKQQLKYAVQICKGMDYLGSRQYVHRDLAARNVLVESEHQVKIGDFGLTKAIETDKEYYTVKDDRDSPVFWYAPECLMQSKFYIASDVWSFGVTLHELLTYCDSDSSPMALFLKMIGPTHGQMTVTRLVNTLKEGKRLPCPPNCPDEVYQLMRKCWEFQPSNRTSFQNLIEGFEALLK
In short: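 In vitro ATP-site competition binding assay, part of profiling against a diverse panel of 128 kinases. Each compound was tested at a single concentration of 10 µM. Kinome selectivity was summarized as S15 selectivity scores.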

Chain of Death-associated protein kinase 3 (O43293 whole entry, looked up): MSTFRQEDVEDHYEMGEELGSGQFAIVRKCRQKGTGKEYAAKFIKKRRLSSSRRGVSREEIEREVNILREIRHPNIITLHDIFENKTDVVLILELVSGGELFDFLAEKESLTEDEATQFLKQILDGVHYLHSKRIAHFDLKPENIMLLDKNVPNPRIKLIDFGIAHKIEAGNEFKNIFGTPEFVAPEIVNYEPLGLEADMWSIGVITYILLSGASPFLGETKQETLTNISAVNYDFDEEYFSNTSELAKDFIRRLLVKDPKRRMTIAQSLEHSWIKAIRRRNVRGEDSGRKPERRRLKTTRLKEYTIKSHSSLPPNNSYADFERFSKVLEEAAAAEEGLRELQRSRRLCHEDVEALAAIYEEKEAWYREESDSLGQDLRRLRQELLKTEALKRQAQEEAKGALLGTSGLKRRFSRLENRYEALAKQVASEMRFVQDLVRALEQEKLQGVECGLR

| inhibition [2] | inhibition [3] | inhibition [4] | inhibition [5] | inhibition [6] | inhibition [7] | inhibition [8] | inhibition [9] | inhibition [10] | inhibition [11] | inhibition [12] | inhibition [13] | Compound | inhibition [1] |
| --- | --- | --- | --- | --- | --- | --- | --- | --- | --- | --- | --- | --- | --- |
| < 50% | < 50% | < 50% | < 50% | 100% | < 50% | 81% | < 50% | < 50% | < 50% | 99% | 88% | O[C@H]1CC[C@H](Nc2nccc(-n3ncc4ccccc43)n2)CC1 | < 50% |
| < 50% | < 50% | < 50% | < 50% | 84% | < 50% | < 50% | < 50% | < 50% | < 50% | 99% | < 50% | O[C@H]1CC[C@H](Nc2nccc(-n3ccc4ccccc43)n2)CC1 | < 50% |
| 100% | < 50% | 99% | 89% | 96% | < 50% | 83% | < 50% | < 50% | < 50% | 100% | < 50% | N[C@H]1CC[C@H](Nc2nccc(-n3nnc4ccccc43)n2)CC1 | 95% |
| 74% | 85% | 92% | < 50% | 100% | 69% | 100% | 78% | < 50% | < 50% | 93% | 99% | O[C@H]1CC[C@H](Nc2nccc(-c3n[nH]c4ccccc34)n2)CC1 | 96% |
| 50% | < 50% | 88% | < 50% | 99% | < 50% | < 50% | < 50% | 66% | < 50% | 99% | < 50% | O[C@H]1CC[C@H](Nc2nccc(-n3nnc4ccccc43)n2)CC1 | 93% |
|  |  |  |  | > 85% |  | > 85% |  |  | > 85% | > 85% |  | CS(=O)(=O)CCCOc1cccc2c1ccn2-c1ccnc(N[C@H]2CC[C@H](C(=O)N3CCC(O)CC3)CC2)n1 | > 85% |
| 76% | < 50% | 93% | < 50% | 98% | < 50% | 93% | < 50% | < 50% | < 50% | 98% | < 50% | O=C([C@H]1CC[C@H](Nc2nccc(-n3nnc4ccccc43)n2)CC1)N1CCOCC1 | 64% |
